From ChEMBL document CHEMBL1133480, “Rational design, synthesis, and biological activity of benzoxazinones as novel factor Xa inhibitors” (J Med Chem, 2000)
Blank lines part the entries; values can stand above or below the compound they belong to.

Assays:
Plasminogen [1] = target: T1, Plasminogen (Homo sapiens, UniProt P00747); experiment: Inhibition of plasmin at 100 uM
Prothrombin [2] = target: T2, Prothrombin (Homo sapiens, UniProt P00734); experiment: Inhibition of thrombin
In short: (§1)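 Enzyme was preincubated 1 h at room temperature with inhibitor across 14 concentrations (1 nM–100 μM final). A405 was read kinetically over 10 min at 37 °C. Percent inhibition came from the linear progress-curve slopes, typically in duplicate.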

Coagulation factor X [3] = target: T3, Coagulation factor X (Homo sapiens, UniProt P00742); experiment: In vitro inhibition of coagulation factor Xa.; in short: as §1
T3 sequence (P00742 41-179 limits assumed): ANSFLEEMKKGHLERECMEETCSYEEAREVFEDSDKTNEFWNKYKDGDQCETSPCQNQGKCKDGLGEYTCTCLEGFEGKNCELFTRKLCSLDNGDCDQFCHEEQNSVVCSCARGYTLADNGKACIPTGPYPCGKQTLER
T3 sequence (P00742 235-488 limits assumed): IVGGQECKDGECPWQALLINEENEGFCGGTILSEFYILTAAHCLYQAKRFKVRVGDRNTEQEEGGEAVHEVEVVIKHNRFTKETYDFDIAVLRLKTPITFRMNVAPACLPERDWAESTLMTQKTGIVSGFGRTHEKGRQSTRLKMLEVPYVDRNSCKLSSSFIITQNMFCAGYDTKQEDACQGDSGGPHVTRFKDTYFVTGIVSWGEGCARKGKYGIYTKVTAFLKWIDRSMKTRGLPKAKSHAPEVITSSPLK

Serine protease 1 [4] = target: T4, Serine protease 1 (Homo sapiens, UniProt P07477); experiment: In vitro inhibitory activity against trypsin; in short: as §1
T4 sequence (P07477 whole entry): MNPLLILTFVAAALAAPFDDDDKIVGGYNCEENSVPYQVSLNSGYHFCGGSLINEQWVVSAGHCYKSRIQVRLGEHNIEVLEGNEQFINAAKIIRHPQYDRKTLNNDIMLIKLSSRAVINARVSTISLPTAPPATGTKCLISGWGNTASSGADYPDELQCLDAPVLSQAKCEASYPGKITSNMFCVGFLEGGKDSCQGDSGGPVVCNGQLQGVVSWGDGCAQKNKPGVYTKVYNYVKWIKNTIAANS

Prothrombin [5] = target: T2, Prothrombin; experiment: Inhibition of thrombin at 100 uM
Serine protease 1 [6] = target: T4, Serine protease 1; experiment: In vitro inhibitory activity against trypsin at 100 uM
Coagulation factor X [7] = target: T3, Coagulation factor X; experiment: Compound was tested for in vitro inhibitory activity against Coagulation factor X at 100 uM
Canis familiaris [8] = experiment: effect on the time to occlusion(TO) in the dog electrolytic injury model at the 2.5 ug/kg/min to the vein; type: functional, Canis lupus familiaris
In short: (§2)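 Anesthetized dogs received electrolytic injury to the endothelium as the thrombotic stimulus in the femoral artery and a vein. Agent was infused continuously at 0 (control), 1.25, 2.5, 5 or 10 μg/kg/min. Time to occlusion was recorded up to a maximum of 240 min. n = 12 control, 4 at 1.25, and 5 at each other dose; mean ± SEM.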

Canis familiaris [9] = experiment: effect on the time to occlusion(TO) in the dog electrolytic injury model at the 2.5 ug/kg/min to the artery; type: functional, Canis lupus familiaris; in short: as §2
Canis lupus familiaris [10] = organism: Canis lupus familiaris; experiment: In Vitro evaluation for the concentration for 2 fold prolongation of Prothrombin Time (PT) assay in dog
Plasminogen [11] = target: T1, Plasminogen; experiment: Compound was tested for in vitro inhibitory activity against plasmin; in short: as §1
Oryctolagus cuniculus [12] = experiment: effect on the time to occlusion in the rabbit Veno-venous Shunt model by administering through intravenous (IV) bolus (60 ug/kg) + infusion (2 ug/kg/min); type: functional
In short: (§3)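 Rabbit veno-venous shunt containing cotton threads. Test agent was given as an iv bolus plus continuous infusion at the stated dose. The endpoint was time to occlusion of the shunt vessel, observed over a 2-h window. Incidence of occlusion per group was recorded. n = 5 per dose group, mean ± SE.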

Homo sapiens [13] = organism: Homo sapiens; experiment: In Vitro evaluation for the concentration for 2 fold prolongation of Prothrombin Time (PT) assay in human
Oryctolagus cuniculus [14] = experiment: effect on the time to occlusion in the rabbit Veno-venous Shunt model by administering through intravenous (IV) bolus (90 ug/kg) + infusion (3 ug/kg/min); type: functional; in short: as §3
Canis familiaris [15] = experiment: effect on the time to occlusion(TO) in the dog electrolytic injury model at the 1.25 ug/kg/min to the artery; type: functional, Canis lupus familiaris; in short: as §2
Coagulation factor X [16] = target: T3, Coagulation factor X; experiment: Compound was tested for in vitro inhibitory activity against Prothrombinase
Canis familiaris [17] = experiment: effect on the time to occlusion(TO) in the dog electrolytic injury model at the 5 ug/kg/min to the artery; type: functional, Canis lupus familiaris; in short: as §2
[18] = Compound was tested for in vitro inhibitory activity against Chymotrypsinogen at 100 uM
Homo sapiens [19] = organism: Homo sapiens; experiment: In Vitro evaluation for the concentration for 2 fold prolongation of Prolonged activated partial thromboplastin Time (aPTT) assay in human; type: functional
In short: (§4)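 Clotting assays (PT or aPTT) used pooled plasma from the named species with added inhibitor. The value is the concentration giving a 2-fold prolongation of clotting time. Determinations were done in duplicate.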

Oryctolagus cuniculus [20] = organism: Oryctolagus cuniculus; experiment: In Vitro evaluation for the concentration for 2 fold prolongation of Prolonged activated partial thromboplastin Time (aPTT) assay in rabbit; type: functional; in short: as §4
Canis familiaris [21] = experiment: effect on the time to occlusion(TO) in the dog electrolytic injury model at the 1.25 ug/kg/min to the vein; type: functional, Canis lupus familiaris; in short: as §2
Canis lupus familiaris [22] = organism: Canis lupus familiaris; experiment: In Vitro evaluation for the concentration for 2 fold prolongation of Prolonged activated partial thromboplastin Time (aPTT) assay in dog
Canis familiaris [23] = experiment: effect on the time to occlusion(TO) in the dog electrolytic injury model at the 10 ug/kg/min to the vein; type: functional, Canis lupus familiaris; in short: as §2
[24] = target: T5, Coagulation factor VII (Homo sapiens) (UniProt P08709); experiment: Compound was tested for in vitro inhibitory activity against coagulation factor VII at 100 uM
T5 sequence (whole entry): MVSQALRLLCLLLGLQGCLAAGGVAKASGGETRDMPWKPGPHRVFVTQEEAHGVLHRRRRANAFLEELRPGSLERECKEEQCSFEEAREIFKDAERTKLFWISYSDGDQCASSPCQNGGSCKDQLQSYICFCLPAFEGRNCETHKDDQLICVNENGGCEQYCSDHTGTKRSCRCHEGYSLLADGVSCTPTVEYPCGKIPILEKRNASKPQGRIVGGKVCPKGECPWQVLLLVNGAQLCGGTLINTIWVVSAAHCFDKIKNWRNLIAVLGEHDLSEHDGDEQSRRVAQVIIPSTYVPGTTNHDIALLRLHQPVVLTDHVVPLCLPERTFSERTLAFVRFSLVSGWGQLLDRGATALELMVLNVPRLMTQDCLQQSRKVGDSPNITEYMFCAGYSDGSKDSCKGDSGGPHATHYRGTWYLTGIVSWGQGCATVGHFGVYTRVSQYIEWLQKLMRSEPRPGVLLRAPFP

Canis familiaris [25] = experiment: effect on the time to occlusion(TO) in the dog electrolytic injury model at the 10 ug/kg/min to the artery; type: functional, Canis lupus familiaris; in short: as §2
Oryctolagus cuniculus [26] = organism: Oryctolagus cuniculus; experiment: In Vitro evaluation for the concentration for 2 fold prolongation of Prothrombin Time (PT) assay in rabbit; type: functional; in short: as §4
[27] = target: Vitamin K-dependent protein C (Homo sapiens, UniProt P04070); experiment: Compound was tested for in vitro inhibitory activity against activated protein C
Sequence of Vitamin K-dependent protein C (P04070 43-197 limits assumed): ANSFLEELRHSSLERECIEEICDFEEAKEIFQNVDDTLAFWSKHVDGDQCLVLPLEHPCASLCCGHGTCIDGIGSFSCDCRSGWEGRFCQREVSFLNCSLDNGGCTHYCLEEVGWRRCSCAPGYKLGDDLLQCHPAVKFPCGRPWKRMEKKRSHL
Sequence of Vitamin K-dependent protein C (P04070 212-461 limits assumed): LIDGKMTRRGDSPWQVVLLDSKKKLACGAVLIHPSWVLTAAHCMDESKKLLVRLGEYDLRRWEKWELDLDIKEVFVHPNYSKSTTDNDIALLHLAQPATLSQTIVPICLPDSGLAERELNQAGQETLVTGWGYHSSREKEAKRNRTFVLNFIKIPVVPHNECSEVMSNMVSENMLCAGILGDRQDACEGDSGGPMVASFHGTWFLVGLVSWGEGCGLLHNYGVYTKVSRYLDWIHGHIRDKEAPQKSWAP

Canis familiaris [28] = experiment: effect on the time to occlusion(TO) in the dog electrolytic injury model at the 0 ug/kg/min to the vein; type: functional, Canis lupus familiaris; in short: as §2
Oryctolagus cuniculus [29] = experiment: effect on the time to occlusion in the rabbit Veno-venous Shunt model by administering through intravenous (IV) bolus (30 ug/kg) + infusion (1 ug/kg/min); type: functional; in short: as §3
Canis familiaris [30] = experiment: effect on the time to occlusion(TO) in the dog electrolytic injury model at the 5 ug/kg/min to the vein; type: functional, Canis lupus familiaris; in short: as §2
Canis familiaris [31] = experiment: effect on the time to occlusion(TO) in the dog electrolytic injury model at the 0 ug/kg/min to the artery; type: functional, Canis lupus familiaris; in short: as §2
Plasminogen [32] = target: T1, Plasminogen; experiment: Compound was tested for in vitro inhibitory activity against plasmin at 100 uM

T1 sequence (P00747 97-580 limits assumed): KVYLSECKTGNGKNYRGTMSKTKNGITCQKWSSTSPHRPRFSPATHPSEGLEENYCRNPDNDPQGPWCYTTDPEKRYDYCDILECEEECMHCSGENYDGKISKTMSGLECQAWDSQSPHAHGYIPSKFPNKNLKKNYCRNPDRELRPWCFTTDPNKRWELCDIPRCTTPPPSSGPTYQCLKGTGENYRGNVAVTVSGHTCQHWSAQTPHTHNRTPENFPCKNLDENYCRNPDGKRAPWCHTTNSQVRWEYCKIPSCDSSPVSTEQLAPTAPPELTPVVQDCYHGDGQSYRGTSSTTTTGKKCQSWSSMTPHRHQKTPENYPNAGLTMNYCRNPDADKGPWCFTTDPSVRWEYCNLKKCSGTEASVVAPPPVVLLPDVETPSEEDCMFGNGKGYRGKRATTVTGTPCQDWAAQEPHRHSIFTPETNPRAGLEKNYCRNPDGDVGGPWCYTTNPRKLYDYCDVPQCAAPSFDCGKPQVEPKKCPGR
T1 sequence (P00747 581-810 limits assumed): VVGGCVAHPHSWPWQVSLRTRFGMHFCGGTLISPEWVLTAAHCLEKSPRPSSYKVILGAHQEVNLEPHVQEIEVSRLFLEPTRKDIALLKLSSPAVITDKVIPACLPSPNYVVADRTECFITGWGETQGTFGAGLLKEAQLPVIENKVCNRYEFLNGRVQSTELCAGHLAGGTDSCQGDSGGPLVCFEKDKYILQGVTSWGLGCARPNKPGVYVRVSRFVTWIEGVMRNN

Compound: CC1CCCC(C)N1CCCCCN1C(=O)C(c2ccc(C(=N)N)cc2)Oc2ccccc21 (stereo unspecified)
inhibition (Plasminogen [1]): 80%
IC50 (Prothrombin [2]): 1.7 µM
IC50 (Coagulation factor X [3]): 7.9 µM
IC50 (Serine protease 1 [4]): 13 µM

Compound: CC1CCCC(C)N1CCCCCN1C(=O)C(c2ccccc2Cl)Oc2ccccc21 (stereo unspecified)
inhibition (Plasminogen [1]): 23%
IC50 (Prothrombin [2]): 65 µM
IC50 (Coagulation factor X [3]): 16 µM
IC50 (Serine protease 1 [4]): 39 µM

Compound: CC1CCCC(C)N1CCCCCN1C(=O)C(c2ccc(Cl)cc2)Oc2ccccc21 (stereo unspecified)
inhibition (Prothrombin [5]): 38%
inhibition (Plasminogen [1]): 30%
IC50 (Coagulation factor X [3]): 23 µM
inhibition (Serine protease 1 [6]): 46%

Compound: COc1cc(C2Oc3ccccc3N(CCCCCN3C(C)CCCC3C)C2=O)cc(OC)c1OC (stereo unspecified)
inhibition (Prothrombin [5]): 30%
inhibition (Plasminogen [1]): 20%
inhibition (Coagulation factor X [7]): 30%
inhibition (Serine protease 1 [6]): 12%

Compound: C/N=C(/N)c1cccc(C2Oc3ccccc3N(CCCCCN3C(C)CCCC3C)C2=O)c1 (stereo unspecified)
inhibition (Prothrombin [5]): 68%
inhibition (Plasminogen [32]): 32%
inhibition (Serine protease 1 [6]): 32%

Compound: COc1ccc(C2Oc3ccccc3N(CCCCCN3C(C)CCCC3C)C2=O)cc1OC (stereo unspecified)
inhibition (Prothrombin [5]): 0%
inhibition (Plasminogen [1]): 0%
inhibition (Coagulation factor X [7]): 31%
inhibition (Serine protease 1 [6]): 0%

Compound: CC1CCCC(C)N1CCCCCN1C(=O)C(c2ccc(Cl)c(Cl)c2)Oc2ccccc21 (stereo unspecified)
inhibition (Prothrombin [5]): 47%
inhibition (Plasminogen [1]): 25%
IC50 (Coagulation factor X [3]): 26 µM
inhibition (Serine protease 1 [6]): 14%

Compound: CC1CCCC(C)N1CCCCCN1C(=O)C(c2ccccc2)Oc2ccccc21 (stereo unspecified)
inhibition (Prothrombin [5]): 19%
inhibition (Plasminogen [32]): 26%
IC50 (Coagulation factor X [3]): 27 µM
inhibition (Serine protease 1 [6]): 2.8%

Compound: CC1CCCC(C)N1CCCCCN1C(=O)C(c2ccc(C(=N)S)cc2)Oc2ccccc21 (stereo unspecified)
inhibition (Prothrombin [5]): 32%
inhibition (Plasminogen [1]): 44%
IC50 (Coagulation factor X [3]): 34 µM
inhibition (Serine protease 1 [6]): 7.8%

Continued by falling IC50 (Coagulation factor X [3]), values first:

inhibition (Prothrombin [5]): 19%
inhibition (Plasminogen [1]): 11%
IC50 (Coagulation factor X [3]): 5.6 µM
inhibition (Serine protease 1 [6]): 21%
Compound: CC1CCCC(C)N1CCCCCN1C(=O)C(c2cccc(C(=N)NO)c2)Oc2ccccc21 (stereo unspecified)

IC50 (Prothrombin [2]): 1.2 µM
inhibition (Plasminogen [32]): 72%
IC50 (Coagulation factor X [3]): 0.12 µM
IC50 (Serine protease 1 [4]): 1.2 µM
Compound: CC(C)N(CCCCCN1C(=O)C(c2cccc(C(=N)N)c2)Oc2ccccc21)C(C)C (stereo unspecified)

IC50 (Plasminogen [11]): 12 µM
IC50 (Prothrombin [2]): 5.6 µM
IC50 (Coagulation factor X [3]): 0.068 µM
IC50 (Serine protease 1 [4]): 2.1 µM
Compound: CC1CCCC(C)N1CCCCCCN1C(=O)C(c2cccc(C(=N)N)c2)Oc2ccccc21 (stereo unspecified)

IC50 (Plasminogen [11]): 21 µM
IC50 (Prothrombin [2]): 3.4 µM
IC50 (Coagulation factor X [3]): 0.053 µM
IC50 (Serine protease 1 [4]): 0.99 µM
Compound: N=C(N)c1cccc(C2Oc3ccccc3N(CCCCCN3CCCCC3)C2=O)c1 (stereo unspecified)

IC50 (Plasminogen [11]): 8.4 µM
IC50 (Coagulation factor X [16]): 0.004 µM
inhibition [18]: 24%
IC50 (Coagulation factor X [3]): 0.003 µM
inhibition [24]: 32%
IC50 [27]: 23 µM
Compound: CC1CCCC(C)N1CCCCCN1C(=O)C(c2cccc(C(=N)N)c2)Oc2ccccc21 (stereo unspecified)
TO (Canis familiaris [8]): 144 min
TO (Canis familiaris [9]): 167 min
Concentration (Canis lupus familiaris [10]): 0.57 µM
TO (Oryctolagus cuniculus [12]): 37 min
Concentration (Homo sapiens [13]): 0.17 µM
TO (Oryctolagus cuniculus [14]): 98 min
TO (Canis familiaris [15]): 148 min
TO (Canis familiaris [17]): 240 min
Concentration (Homo sapiens [19]): 0.34 µM
Concentration (Oryctolagus cuniculus [20]): 0.15 µM
TO (Canis familiaris [21]): 125 min
Concentration (Canis lupus familiaris [22]): 0.19 µM
TO (Canis familiaris [23]): 240 min
TO (Canis familiaris [25]): 240 min
Concentration (Oryctolagus cuniculus [26]): 0.33 µM
TO (Canis familiaris [28]): 120 min
TO (Oryctolagus cuniculus [29]): 27 min
TO (Canis familiaris [30]): 220 min
TO (Canis familiaris [31]): 87 min
